This note sets out measurements from ChEMBL document CHEMBL1145389, “Total synthesis and biological evaluation of C16 analogs of (-)-dictyostatin” (2007).

For assay [1], the species on record is Bos taurus. As to the kind of experiment: Displacement of [3H]paclitaxel from bovine brain tubulin at 4 uM. The essentials:
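Competition at 37 °C: 4 µM test agent against 2 µM [³H]paclitaxel for binding to microtubules assembled from 2 µM bovine brain tubulin with 20 µM dideoxyGTP; reported as percent competition.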
On the technique in general: In a radioligand displacement assay an active substance lowers the binding of a labelled ligand.

The subject of the next assay is 1A9/ptx-10. As to the kind of experiment: Growth inhibition of beta tubulin Phe270Val mutant expressing human 1A9/Ptx10 cells after 72 hrs. As to conditions: 1A9/ptx-10, 72 h. It counts as functional. The essentials: (§1)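 GI50 determined after 72 h continuous exposure to test agent in ovarian carcinoma 1A9 cells and in paclitaxel-resistant 1A9 clones carrying mutant β-tubulin (Ptx10, βPhe270→Val; Ptx22, βAla364→Thr).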

The subject of a further assay is HeLa. In words: Increase in cellular tubulin polymer mass in HeLa cells assessed as minimum detectable effective concentration after 21 hrs. It counts as functional, Homo sapiens. A digest of the protocol: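 HeLa cells exposed continuously for 21 h; lowest concentration producing a detectable rise in cellular tubulin polymer mass recorded as MDEC.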
A further assay has as its system 1A9/ptx-22. In words: Growth inhibition of beta tubulin A364T mutant expressing human 1A9/Ptx22 cells after 72 hrs. It counts as functional. The note with it: 1A9/ptx-22, 72 h. The essentials: as §1
The next assay has as its system 1A9. In words: Growth inhibition of human 1A9 cells after 72 hrs. It is filed as functional. As to conditions: 1A9, 72 h. A digest of the protocol:
as §1

The species named for assay [2] is Bos taurus. As to the kind of experiment: Induction of bovine brain tubulin polymerization at 10 uM relative to paclitaxel.

Usually GI50 stands for the concentration at which growth is held to half of that of the control. Lower therefore signals greater sensitivity of the cells. For `C=C/C=C\[C@H](C)[C@H](OC(N)=O)[C@@H](C)[C@H](O)[C@@H](C)C/C=C\[C@H](C)[C@@H](O)[C@@H](C)/C=C\[C@@H](O)C[C@@H]1OC(=O)[C@H](C)[C@@H](O)[C@H]1C`, the Activity in the assay listed under Bos taurus [1] worked out at 75%; in the assay on HeLa it was 29 nM. Besides, the results for the GI50 in the assay on 1A9/ptx-10, in the assay with 1A9/ptx-22 and in the assay on 1A9 were 33 nM, 30 nM and 3.7 nM, respectively.

For `C=C/C=C\[C@H](C)[C@H](O)[C@@H](C)[C@H]1CC[C@@H](C)C[C@H](C)[C@@H](O)[C@@H](C)/C=C\[C@@H](O)C[C@H](O)[C@H](C)/C=C/C=C\C(=O)O1`, the Activity in the assay filed under Bos taurus [1] was 4%; in the assay with HeLa, above 5000 nM. Also, the % tubulin polymerization in the assay listed under Bos taurus [2] is 3%. The GI50 in the assay with 1A9/ptx-10 is 44200 nM; with 1A9/ptx-22, 53800 nM; in the assay with 1A9 it was 7800 nM.

`C=C/C=C\[C@H](C)[C@H](O)[C@H](C)[C@@H]1CC/C=C\[C@H](C)[C@@H](O)[C@@H](C)/C=C\[C@H](O)C[C@H](O)[C@H](C)/C=C\C=C\C(=O)O1`: the Activity in the assay listed under Bos taurus [1] is 7%; in the assay on HeLa, above 5000 nM. In the assay filed under Bos taurus [2], this compound returned a % tubulin polymerization of 6%. The GI50 is 32700 nM in the assay on 1A9/ptx-10, above 50000 nM with 1A9/ptx-22 and above 50000 nM in the assay with 1A9.

Regarding `C=C/C=C\[C@H](C)[C@@H]1OC(=O)/C=C\C=C\[C@@H](C)[C@@H](O)C[C@H](O)/C=C\[C@H](C)[C@H](O)[C@@H](C)C[C@@H](C)CC[C@@H](O)[C@@H]1C` [DICTYOSTATIN], the results for the Activity in the assay filed under Bos taurus [1] and in the assay with HeLa were 75% and 5.4 nM, respectively. In addition, the GI50 was 3.2 nM in the assay on 1A9/ptx-10, 1.3 nM in the assay on 1A9/ptx-22 and 0.69 nM in the assay with 1A9.

For the compound `CC(=O)O[C@H]1C(=O)[C@@]2(C)[C@H]([C@H](OC(=O)c3ccccc3)[C@]3(O)C[C@H](OC(=O)[C@H](O)[C@@H](NC(=O)c4ccccc4)c4ccccc4)C(C)=C1C3(C)C)[C@]1(OC(C)=O)CO[C@@H]1C[C@@H]2O` [PACLITAXEL], in the assay filed under Bos taurus [2], the % tubulin polymerization was found to be 100%. Also, the GI50 in the assay on 1A9/ptx-10 was 64 nM; with 1A9/ptx-22, 51 nM; in the assay with 1A9, 0.71 nM. In addition, the Activity in the assay on HeLa came out at 5.2 nM.

As to `C=C/C=C\[C@H](C)[C@H](OC(N)=O)[C@@H](C)[C@H](O)[C@@H](C)C/C(C)=C\[C@H](C)[C@@H](O)[C@@H](C)/C=C\[C@@H](O)C[C@@H]1OC(=O)[C@H](C)[C@@H](O)[C@H]1C` [DISERMOLIDE], the Activity in the assay filed under Bos taurus [1] turned out to be 76%; in the assay with HeLa, 65 nM. In the assay listed under Bos taurus [2], the % tubulin polymerization was 148%. For the same compound, the concentration for 50% growth inhibition (GI50) in the assay on 1A9/ptx-10 is 6.2 nM; in the assay with 1A9/ptx-22 it was 7 nM; in the assay on 1A9, 1.7 nM.

Regarding `C=C/C=C\[C@H](C)[C@@H]1OC(=O)/C=C/C=C/[C@@H](C)[C@@H](O)C[C@H](O)/C=C\[C@H](C)[C@H](O)[C@@H](C)/C=C\CC[C@@H](O)[C@@H]1C`, the values for the Activity in the assay filed under Bos taurus [1] and in the assay on HeLa were 5% and 647 nM, respectively. This compound had a % tubulin polymerization in the assay filed under Bos taurus [2] of 10%. The GI50 with 1A9/ptx-10 came to 23700 nM; with 1A9/ptx-22 it was 847 nM; with 1A9, 210 nM.

For `C=C/C=C\[C@H](C)[C@@H]1OC(=O)/C=C\C=C\[C@@H](C)[C@@H](O)C[C@H](O)/C=C\[C@H](C)[C@H](O)[C@@H](C)/C=C\CC[C@@H](O)[C@@H]1C`, the Activity amounted to 38% in the assay filed under Bos taurus [1] and 11 nM in the assay with HeLa. The compound also showed a % tubulin polymerization in the assay listed under Bos taurus [2] of 107%. For the same compound, the GI50 in the assay with 1A9/ptx-10 is 942 nM; in the assay with 1A9/ptx-22, 62 nM; with 1A9, 8.3 nM.

Consider `C=C/C=C\[C@H](C)[C@@H]1OC(=O)/C=C\C=C\[C@@H](C)[C@@H](O)C[C@H](O)/C=C\[C@H](C)[C@H](O)[C@@H](C)CCCC[C@@H](O)[C@@H]1C`, for which the Activity in the assay listed under Bos taurus [1] worked out at 48%; in the assay on HeLa it was 25 nM. This compound also displayed a % tubulin polymerization in the assay listed under Bos taurus [2] of 91%. The GI50 was determined as 470 nM with 1A9/ptx-10, 5.6 nM in the assay on 1A9/ptx-22 and 0.41 nM in the assay on 1A9.

For the compound `C=C/C=C\[C@H](C)[C@@H]1OC(=O)/C=C\C=C\[C@@H](C)[C@@H](O)C[C@@H](O)/C=C\[C@H](C)[C@H](O)[C@@H](C)/C=C\CC[C@@H](O)[C@@H]1C`, the results for the Activity in the assay listed under Bos taurus [1] and in the assay with HeLa were 11% and above 5000 nM, respectively. In the assay listed under Bos taurus [2], the % tubulin polymerization turned out to be 1%. In addition, the values for the 50% growth inhibitory concentration (GI50) with 1A9/ptx-10, in the assay with 1A9/ptx-22 and with 1A9 were 19300 nM, 4600 nM and 4260 nM, respectively.

Regarding `C=C/C=C\[C@H](C)[C@@H]1OC(=O)/C=C\C=C\[C@@H](C)[C@@H](O)C[C@H](O)/C=C\[C@H](C)[C@H](O)[C@@H](C)C[C@H](C)CC[C@@H](O)[C@@H]1C`, the Activity in the assay filed under Bos taurus [1] stood at 11%; with HeLa, 1280 nM. Also, the % tubulin polymerization in the assay listed under Bos taurus [2] was 9%. Besides, the results for the 50% growth inhibitory concentration (GI50) in the assay with 1A9/ptx-10, with 1A9/ptx-22 and in the assay on 1A9 were 862 nM, 543 nM and 61 nM, respectively.
